From ChEMBL document CHEMBL1125554, “Studies on pyridonecarboxylic acids. 1. Synthesis and antibacterial evaluation of 7-substituted-6-halo-4-oxo-4H-[1,3]thiazeto[3,2-a]quinoline-3-carboxylic acids” (J Med Chem, 1992)
Values after ≈ are worked out from the molar mass of the structure shown.

Key:
Format in all cases: functional
[1] = test system: Escherichia coli; test: In vitro antibacterial activity against Escherichia coli NIH JC-2; conditions: Escherichia coli; read-out: MIC
Procedure, shortened: (§1)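 MIC (μg/mL) by 2-fold agar dilution on Sensitivity Test agar, following the Japan Society of Chemotherapy MIC Committee method. Inocula were about 10⁶ cfu/mL. Growth was read after 20 h incubation at 37 °C.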

[2] = test system: Klebsiella pneumoniae; test: In vitro antibacterial activity against Klebsiella pneumoniae K-1966; conditions: Klebsiella pneumoniae; read-out: MIC; procedure, shortened: as §1
[3] = test system: Pseudomonas aeruginosa; test: In vitro antibacterial activity against Pseudomonas aeruginosa E-2; conditions: Pseudomonas aeruginosa; read-out: MIC; procedure, shortened: as §1
[4] = test system: Shigella flexneri; test: In vitro antibacterial activity against Shigella flexneri 2a EW-10; conditions: Shigella flexneri; read-out: MIC; procedure, shortened: as §1
[5] = test system: Serratia marcescens; test: In vitro antibacterial activity against Serratia marcescens IFO 3736; conditions: Serratia marcescens, IFO 3736; read-out: MIC; procedure, shortened: as §1
[6] = test system: Staphylococcus aureus; test: In vitro antibacterial activity against Staphylococcus aureus 209P JC-1; conditions: Staphylococcus aureus; read-out: MIC; procedure, shortened: as §1
[7] = test system: Micrococcus luteus; test: In vitro antibacterial activity against Micrococcus luteus ATCC 9341; conditions: Micrococcus luteus, ATCC 9341; read-out: MIC; procedure, shortened: as §1
[8] = species on record: Mus musculus; test: Compound was evaluated for oral efficacy on systemic infections in mice by Escherichia coli KC-14
Procedure, shortened: (§2)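 Male ddY mice (20 ± 2 g), seven per dose group. Challenge was intraperitoneal, 0.5 mL of bacteria suspended in 5% gastric mucin: E. coli KC-14 at 4.3 × 10⁴ cfu/mL or P. aeruginosa E-2 at 2.88 × 10⁵ cfu/mL. Drug was suspended in 0.5% HPC-SL and given orally 2 h (E. coli) or 1 h (P. aeruginosa) after challenge. ED50 was calculated by Probit from 7-day survival.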

[9] = species on record: Mus musculus; test: Compound was evaluated for oral Pseudomonas aeruginosa E-2; procedure, shortened: as §2

Compound	MIC [1] [µg/mL]	MIC [2] [µg/mL]	MIC [3] [µg/mL]	MIC [4] [µg/mL]	MIC [5] [µg/mL]	MIC [6] [µg/mL]	MIC [7] [µg/mL]	ED50 [8] [mg/kg]	ED50 [9] [mg/kg]
Cl.O.O=C(O)c1c2n(c3cc(N4CCNCC4)c(F)cc3c1=O)CS2	0.1	0.05	0.78	0.025	0.1	0.05	25		
C=CCN1CCN(c2cc3c(cc2F)c(=O)c(C(=O)O)c2n3C(C)S2)CC1 (centres undefined)	0.05 (≈ 0.128 µM)	0.05 (≈ 0.128 µM)	0.78 (≈ 2 µM)	0.025 (≈ 0.0642 µM)	0.19 (≈ 0.488 µM)	0.05 (≈ 0.128 µM)	1.56 (≈ 4.01 µM)		
CN1CCN(c2cc3c(cc2Cl)c(=O)c(C(=O)O)c2n3CS2)CC1	0.2 (≈ 0.547 µM)	0.2 (≈ 0.547 µM)	1.56 (≈ 4.26 µM)	0.1 (≈ 0.273 µM)	0.39 (≈ 1.07 µM)	0.2 (≈ 0.547 µM)	6.25 (≈ 17.1 µM)		
O=C(O)c1c2n(c3cc(N4CCNCC4)c(F)cc3c1=O)C(c1ccccc1)S2 (centres undefined)	0.025 (≈ 0.0608 µM)	0.025 (≈ 0.0608 µM)	0.2 (≈ 0.486 µM)	0.025 (≈ 0.0608 µM)	0.05 (≈ 0.122 µM)	0.2 (≈ 0.486 µM)	3.13 (≈ 7.61 µM)		
CCC1Sc2c(C(=O)O)c(=O)c3cc(F)c(N4CCN(C)CC4)cc3n21 (centres undefined)					0.78 (≈ 2.07 µM)	0.2 (≈ 0.53 µM)			
O=C(O)c1c2n(c3cc(N4CCNCC4)c(F)cc3c1=O)C(c1ccc(F)cc1)S2 (centres undefined)	0.025 (≈ 0.0582 µM)	0.0125 (≈ 0.0291 µM)	0.39 (≈ 0.908 µM)	0.025 (≈ 0.0582 µM)	0.39 (≈ 0.908 µM)	0.2 (≈ 0.466 µM)	1.56 (≈ 3.63 µM)		
CC1Sc2c(C(=O)O)c(=O)c3cc(F)c(N4CCN(CCO)CC4)cc3n21 (centres undefined)	0.1 (≈ 0.254 µM)	0.1 (≈ 0.254 µM)	1.56 (≈ 3.97 µM)	0.05 (≈ 0.127 µM)	0.39 (≈ 0.991 µM)	0.1 (≈ 0.254 µM)	0.78 (≈ 1.98 µM)		
CCOC(=O)c1c2n(c3cc(N4CCN(C)CC4)c(F)cc3c1=O)C(c1ccccc1)S2 (centres undefined)								0.89	18.1
CC1Sc2c(C(=O)O)c(=O)c3cc(Cl)c(N4CCNCC4)cc3n21 (centres undefined)	0.05 (≈ 0.137 µM)	0.025 (≈ 0.0683 µM)	1.56 (≈ 4.26 µM)	0.0125 (≈ 0.0342 µM)	0.1 (≈ 0.273 µM)	0.1 (≈ 0.273 µM)	1.56 (≈ 4.26 µM)		
CN1CCN(c2cc3c(cc2F)c(=O)c(C(=O)O)c2n3C(c3ccc(F)cc3F)S2)CC1 (centres undefined)	0.39 (≈ 0.845 µM)	0.78 (≈ 1.69 µM)	3.13 (≈ 6.78 µM)	0.78 (≈ 1.69 µM)	12.5 (≈ 27.1 µM)	1.56 (≈ 3.38 µM)	6.25 (≈ 13.5 µM)		
CC1Sc2c(C(=O)O)c(=O)c3cc(F)c(N4CCOCC4)cc3n21 (centres undefined)	0.1 (≈ 0.285 µM)	0.1 (≈ 0.285 µM)	0.39 (≈ 1.11 µM)	0.1 (≈ 0.285 µM)	0.39 (≈ 1.11 µM)	0.1 (≈ 0.285 µM)	1.56 (≈ 4.45 µM)		
O=C(O)c1c2n(c3cc(N4CCNCC4)c(F)cc3c1=O)C(c1ccccc1F)S2 (centres undefined)	0.39 (≈ 0.908 µM)	0.78 (≈ 1.82 µM)	3.13 (≈ 7.29 µM)	0.78 (≈ 1.82 µM)	12.5 (≈ 29.1 µM)	1.56 (≈ 3.63 µM)	12.5 (≈ 29.1 µM)		
CCOC(=O)c1c2n(c3cc(N4CCN(CC(C)=O)CC4)c(F)cc3c1=O)C(C)S2 (centres undefined)								0.78	27
CC1Sc2c(C(=O)O)c(=O)c3cc(F)c(-n4ccnc4)cc3n21 (centres undefined)	0.2 (≈ 0.604 µM)	0.1 (≈ 0.302 µM)	3.13 (≈ 9.45 µM)	0.1 (≈ 0.302 µM)	0.78 (≈ 2.35 µM)	0.39 (≈ 1.18 µM)	6.25 (≈ 18.9 µM)		
CC1Sc2c(C(=O)O)c(=O)c3cc(F)c(N4CCN(C)CC4)cc3n21 (centres undefined)	0.025 (≈ 0.0688 µM)	0.025 (≈ 0.0688 µM)	0.39 (≈ 1.07 µM)	0.0125 (≈ 0.0344 µM)	0.05 (≈ 0.138 µM)	0.1 (≈ 0.275 µM)	1.56 (≈ 4.29 µM)	0.97	8.84
CC1Sc2c(C(=O)O)c(=O)c3cc(Cl)c(N4CCN(C)CC4)cc3n21 (centres undefined)	0.1 (≈ 0.263 µM)	0.025 (≈ 0.0658 µM)	1.56 (≈ 4.11 µM)	0.1 (≈ 0.263 µM)	0.1 (≈ 0.263 µM)	0.2 (≈ 0.526 µM)	3.13 (≈ 8.24 µM)		
